# In ChEMBL document CHEMBL1155257, “Proteochemometrics mapping of the interaction space for retroviral proteases and their substrates” (Bioorg Med Chem, 2009):
# Non-standard residues stand in square brackets, D forms with d. Residues, ends and D or L forms follow the SMILES beside them. Groups on a side chain read outwards from the residue. ξ: configuration not given here. *: point of attachment. Phe(4-Br) = N[C@@H](Cc1ccc(Br)cc1)C(=O)O; Phe(4-Cl) = N[C@@H](Cc1ccc(Cl)cc1)C(=O)O; Phe(4-NH2) = Nc1ccc(C[C@H](N)C(=O)O)cc1; 2Nal = N[C@@H](Cc1ccc2ccccc2c1)C(=O)O; hArg = N=C(N)NCCCC[C@H](N)C(=O)O; hPhe = N[C@@H](CCc1ccccc1)C(=O)O; Cha = N[C@@H](CC1CCCCC1)C(=O)O; Phg = N[C@H](C(=O)O)c1ccccc1; Nle = CCCC[C@H](N)C(=O)O; Dab = NCC[C@H](N)C(=O)O; Nva = CCC[C@H](N)C(=O)O; Dap = NC[C@H](N)C(=O)O; ξDab = NCCC(N)C(=O)O; ξDap = NCC(N)C(=O)O; Bn = c1ccc(C*)cc1
# Assays:
# Protease [1] = target: T1, Protease (Human immunodeficiency virus 1, UniProt Q9YQ12); test: Inhibition of wild type HIV1 HXB2 protease at 100 uM
# T1 sequence (Q9YQ12 whole entry): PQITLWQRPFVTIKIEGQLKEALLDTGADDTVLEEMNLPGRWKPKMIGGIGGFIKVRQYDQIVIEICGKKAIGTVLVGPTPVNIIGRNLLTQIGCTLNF
# [2] = Inhibition of HIV1 HXB2 protease […] mutant at 100 uM; set-up: species or system Human immunodeficiency virus 1
# Summary of the method: (§1)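 Mutant HIV-1 HXB2 protease clones (I84V, L90M, or I84V+L90M), 70 ng per 100 µL reaction. Buffer: 0.1 M acetic acid, 1.1 M NaCl, pH 5.0. Enzyme preincubated 10 min at 37 °C with hexapeptide (11 twofold dilutions from 100 µM). Substrate (2.25 µg) then added and reacted 30 min at 37 °C. Fluorescence read every 60 s (ex 355/em 490 nm) against a no-inhibitor control.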
# [3] = Inhibition of HIV1 HXB2 protease […], L90M mutant at 100 uM; set-up: species or system Human immunodeficiency virus 1; summary of the method: as §1
# [4] = target: T2, Human immunodeficiency virus type 1 protease (Human immunodeficiency virus 1, UniProt Q72874, L90M); test: Inhibition of HIV1 HXB2 protease L90M mutant at 100 uM; summary of the method: as §1
# [5] = Inhibition of HIV1 HXB2 protease 184V mutant; set-up: species or system Human immunodeficiency virus 1; summary of the method: as §1
# Protease [6] = target: T1, Protease; test: Inhibition of wild type HIV1 HXB2 protease
# Summary of the method: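 HXB2 HIV-1 protease clone (35 ng per 100 µL) in 0.1 M acetic acid, 1.1 M NaCl, pH 5.0. Hexapeptide was preincubated with enzyme for 10 min at 37 °C. Substrate (2.25 µg) was then added and fluorescence (ex 355/em 490 nm) read over 30 min at 37 °C. Eleven twofold dilutions from 100 µM; 1 mM stocks in DMSO/water 1:2. Protease-plus-substrate control without inhibitor.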
# [7] = Inhibition of HIV1 HXB2 protease […], L90M mutant; set-up: species or system Human immunodeficiency virus 1; summary of the method: as §1
# [8] = target: T2, Human immunodeficiency virus type 1 protease; test: Inhibition of HIV1 HXB2 protease L90M mutant; summary of the method: as §1
Compound,Ki (Protease [1]),Ki [2],Ki [3],Ki [4],Ki [5],Ki (Protease [6]),Ki [7],Ki [8]
CC(=O)N[C@@H](CC(=O)O)C(=O)NCC(=O)NCC(=O)N[C@@H](C)C(=O)N[C@@H](CC(C)C)C(=O)N[C@@H](CO)C(=O)O (Ac-DGGALS-OH),Not Active,Not Active,Not Active,Not Active,–,–,–,–
CC(=O)N[C@H](C(=O)N[C@@H](CC(N)=O)C(=O)N[C@H](C(=O)N[C@H](C(=O)N[C@@H](C)C(=O)N[C@@H](CC(=O)O)C(=O)O)[C@@H](C)O)[C@@H](C)O)[C@@H](C)O (Ac-TNTTAD-OH),Not Active,Not Active,Not Active,Not Active,–,–,–,–
CC[C@H](C)[C@H](NC(=O)[C@H](Cc1cnc[nH]1)NC(=O)[C@H](C)NC(=O)[C@H](CO)NC(=O)[C@H](CCCNC(=N)N)NC(=O)[C@@H](NC(C)=O)C(C)C)C(=O)O (Ac-VRSAHI-OH),Not Active,Not Active,Not Active,Not Active,–,–,–,–
CCC[C@H](NC(=O)[C@H](Cc1ccc2ccccc2c1)NC(=O)[C@H](CCC(=O)O)NC(=O)C(N)CNC(=O)[C@H](CC1CCCCC1)NC(=O)[C@@H](N)Cc1ccc2ccccc2c1)C(=O)O (stereo not given in full) (H-[ξDap]([Cha-2Nal])E[2Nal][Nva]-OH),–,–,–,–,20.7 µM,12 µM,20.8 µM,9.7 µM
CC(=O)N[C@@H](CO)C(=O)N1CCC[C@H]1C(=O)N[C@@H](C)C(=O)N[C@H](C(=O)N[C@@H](CCC(=O)O)C(=O)N[C@@H](C)C(=O)O)[C@@H](C)O (Ac-SPATEA-OH),Not Active,Not Active,Not Active,Not Active,–,–,–,–
CCC[C@H](NC(=O)[C@H](Cc1ccc2ccccc2c1)NC(=O)[C@H](CCCCNC(=N)N)NC(=O)[C@@H](N)CNC(=O)[C@H](CCC)NC(=O)[C@@H](N)CCc1ccccc1)C(=O)O (H-[Dap]([Nva-hPhe])[hArg][2Nal][Nva]-OH),–,–,–,–,13.3 µM,5.2 µM,15.7 µM,23.6 µM
CC(C)C[C@H](NC(=O)[C@H](Cc1ccccc1)NC(=O)[C@H](CCCCNC(=N)N)NC(=O)[C@@H](N)CNC(=O)[C@H](CC1CCCCC1)NC(=O)[C@@H](N)CCc1ccccc1)C(=O)O (H-[Dap]([Cha-hPhe])[hArg]FL-OH),–,Not Active,Not Active,–,–,4.6 µM,–,26.5 µM
CC(=O)NCC(=O)N[C@H](C(=O)N[C@@H](C)C(=O)N[C@@H](Cc1ccc(O)cc1)C(=O)N[C@@H](CO)C(=O)N[C@@H](CS)C(=O)O)[C@@H](C)O (Ac-GTAYSC-OH),Not Active,Not Active,Not Active,Not Active,–,–,–,–
CC(C)C[C@H](NC(=O)[C@H](Cc1ccc(Br)cc1)NC(=O)[C@H](CCC(=O)O)NC(=O)C(N)CNC(=O)[C@H](CC1CCCCC1)NC(=O)[C@@H](N)Cc1ccc(Cl)cc1)C(=O)O (stereo partly drawn) (H-[ξDap]([Cha-Phe(4-Cl)])E[Phe(4-Br)]L-OH),–,–,–,–,37.7 µM,5.5 µM,34.6 µM,15.7 µM
CC(=O)N[C@H](C(=O)N[C@@H](C)C(=O)N[C@@H](C)C(=O)NCC(=O)N[C@@H](CCCNC(=N)N)C(=O)N[C@H](C(=O)O)[C@@H](C)O)[C@@H](C)O (Ac-TAAGRT-OH),Not Active,Not Active,Not Active,Not Active,–,–,–,–
CC(=O)N[C@@H](C)C(=O)N[C@@H](Cc1cnc[nH]1)C(=O)N[C@@H](Cc1ccc(O)cc1)C(=O)N[C@@H](C)C(=O)N[C@H](C(=O)N[C@@H](Cc1cnc[nH]1)C(=O)O)[C@@H](C)O (Ac-AHYATH-OH),Not Active,Not Active,Not Active,Not Active,–,–,–,–
CCC[C@H](NC(=O)[C@H](Cc1ccc(O)cc1)NC(=O)[C@H](CCCCNC(=N)N)NC(=O)[C@H](CCSC)NC(=O)[C@@H](NC(=O)[C@@H](N)Cc1ccc2ccccc2c1)C(C)C)C(=O)O (H-[2Nal]VM[hArg]Y[Nva]-OH),–,–,–,–,19.9 µM,5.4 µM,7.5 µM,6.9 µM
NC(CCNC(=O)[C@H](CC1CCCCC1)NC(=O)[C@@H](N)Cc1ccc(Cl)cc1)C(=O)N[C@@H](CCC(=O)O)C(=O)N[C@@H](Cc1ccccc1)C(=O)N[C@@H](CC1CCCCC1)C(=O)O (stereo not given in full) (H-[ξDab]([Cha-Phe(4-Cl)])EF[Cha]-OH),–,Not Active,Not Active,–,–,3.8 µM,–,31.1 µM
CC(=O)N1CCC[C@H]1C(=O)N[C@@H](Cc1ccc(O)cc1)C(=O)N[C@@H](C)C(=O)NCC(=O)N[C@@H](C)C(=O)N[C@@H](CCC(N)=O)C(=O)O (Ac-PYAGAQ-OH),Not Active,Not Active,Not Active,Not Active,–,–,–,–
CC(=O)N[C@@H](Cc1ccc(O)cc1)C(=O)N[C@@H](C)C(=O)N[C@H](C(=O)N1CCC[C@H]1C(=O)NCC(=O)N[C@H](C(=O)O)[C@H](C)O)[C@H](C)O,Not Active,Not Active,Not Active,Not Active,–,–,–,–
N=C(N)NCCC[C@H](NC(=O)C(N)CCNC(=O)[C@H](CC1CCCCC1)NC(=O)[C@@H](N)CCc1ccccc1)C(=O)N[C@@H](CCc1ccccc1)C(=O)N[C@@H](CC1CCCCC1)C(=O)O (stereo not given in full) (H-[ξDab]([Cha-hPhe])R[hPhe][Cha]-OH),–,Not Active,Not Active,–,–,2 µM,–,47.4 µM
CCCC[C@H](NC(=O)[C@H](Cc1ccc(OCc2ccccc2)cc1)NC(=O)[C@H](Cc1ccc(N)cc1)NC(=O)[C@H](CCCCN)NC(=O)[C@H](CC1CCCCC1)NC(=O)[C@@H](N)Cc1ccc2ccccc2c1)C(=O)O (H-[2Nal][Cha]K[Phe(4-NH2)]Y(Bn)[Nle]-OH),–,–,–,–,31.6 µM,24.1 µM,56 µM,9.2 µM
CC(=O)N[C@@H](CO)C(=O)N[C@H](C(=O)N[C@@H](CCCNC(=N)N)C(=O)N[C@@H](CS)C(=O)N[C@@H](CO)C(=O)N[C@@H](Cc1c[nH]c2ccccc12)C(=O)O)C(C)C (Ac-SVRCSW-OH),Not Active,Not Active,Not Active,Not Active,–,–,–,–
CCCC[C@H](NC(=O)[C@@H](N)Cc1ccc2ccccc2c1)C(=O)NCC[C@H](N)C(=O)N[C@@H](CCC(=O)O)C(=O)N[C@@H](CCc1ccccc1)C(=O)N[C@@H](CCC)C(=O)O (H-[Dab]([Nle-2Nal])E[hPhe][Nva]-OH),–,Not Active,Not Active,–,–,22 µM,–,16.7 µM
CSCC[C@H](NC(=O)[C@H](CC1CCCCC1)NC(=O)[C@@H](N)Cc1ccc2ccccc2c1)C(=O)N[C@@H](CCC(=O)O)C(=O)N[C@H](C(=O)N[C@@H](CC1CCCCC1)C(=O)O)c1ccccc1 (H-[2Nal][Cha]ME[Phg][Cha]-OH),–,–,–,–,3.9 µM,5.5 µM,2.7 µM,2.4 µM
